# Sampled rows, rich in hits. Any-hit rate of the full collection: about 1.1%.
# FXIa inh 1536 = inhibitors of human coagulation factor XIa; purified FXIa, Boc-Glu-Ala-Arg-AMC fluorogenic substrate; inhibition, % at 5 µM; actives 0.14% (n = 220,000);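 active = inhibition of at least 40%; inactive = inhibition below 40%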;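 also: fluorescence of freed AMC excited at 355 nm; 0% = enzyme without compound and 100% = no enzyme blank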
# Thrombin inh = thrombin (human) inhibition; inhibition, % at 5 µM; actives 0.26% (n = 220,000); AID 1046; alpha-thrombin, Boc-VPR-AMC fluorogenic substrate cleavage;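 active = inhibition at or above 40%; inactive = inhibition below 40%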;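 also: 0% = enzyme with no compound and 100% = wells without enzyme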
#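 System – human alpha-thrombin · Medium – pH 7.5 Tris (50 mM) with NaCl 150 mM, Tween 20 0.05% · Compound – single-point dosing at 5 µM, 0.2% DMSO · Incubation – enzyme reaction carried out at room temperature · Technique – fluorescence of released AMC, ex 355 nm, em 460 nm · Read-out basis – % inhibition of thrombin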
# Furin inhibitor = inhibitors of human furin | P09958 | purified furin, fluorogenic substrate cleavage | actives 0.061% (n = 220,000) | inhibition, % at 20 µM or 30 µM; in the data active = inhibition above about 25%
# hK5 inh = kallikrein 5 (human) inhibition; Q9Y337; recombinant hK5, fluorogenic AMC substrate cleavage; inhibition, % at 5 µM; actives 0.59% (n = 210,000); AID 873;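 active = inhibition of 40% or more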;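 also: 0% = enzyme controls without compound and 100% = no-enzyme blanks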
# FXIIa inh = inhibitors of human coagulation factor XIIa | purified FXIIa, Boc-QGR-AMC fluorogenic substrate, 2 h | inhibition, % at 5 µM | actives 0.3% (n = 220,000); in the data active = inhibition above about 40%;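 also: 0% = enzyme with no compound and 100% = blank without enzyme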
# Target sequence (P00748 20-372 limits assumed): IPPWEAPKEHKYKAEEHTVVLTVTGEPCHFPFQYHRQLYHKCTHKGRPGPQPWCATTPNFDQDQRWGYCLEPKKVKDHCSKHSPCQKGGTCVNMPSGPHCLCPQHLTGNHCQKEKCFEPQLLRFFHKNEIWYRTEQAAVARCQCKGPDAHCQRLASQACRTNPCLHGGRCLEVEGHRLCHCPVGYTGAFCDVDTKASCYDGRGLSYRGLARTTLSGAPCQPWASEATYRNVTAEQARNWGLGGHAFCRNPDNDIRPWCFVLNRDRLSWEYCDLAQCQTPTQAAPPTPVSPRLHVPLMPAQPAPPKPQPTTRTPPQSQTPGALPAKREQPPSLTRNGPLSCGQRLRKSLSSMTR
# Target sequence (P00748 373-615 limits assumed): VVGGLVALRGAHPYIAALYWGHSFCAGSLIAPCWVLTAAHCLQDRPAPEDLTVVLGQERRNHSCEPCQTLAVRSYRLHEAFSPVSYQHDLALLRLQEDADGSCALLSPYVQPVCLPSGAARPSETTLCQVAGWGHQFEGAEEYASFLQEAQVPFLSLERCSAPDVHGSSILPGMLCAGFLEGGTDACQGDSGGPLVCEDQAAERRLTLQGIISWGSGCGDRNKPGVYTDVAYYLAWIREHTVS
# Numbers without * were called inactive; x = no result given.
SMILES,FXIa inh 1536,Thrombin inh,Furin inhibitor,hK5 inh,FXIIa inh
COc1cc(C(=O)NCC(=O)OCn2nnc3ccccc3c2=O)cc(OC)c1OC,40*,-6,-2,18,29
Clc1ccc(-c2csc(N3CCOCC3)n2)cc1,48*,24,-13,45*,38
COc1ccc(C)cc1Cn1c(S(C)(=O)=O)nc2ccccc21,-1,-5,0,-6,11
OC(CNc1ccccc1)COc1ccc(OCC(O)CNc2ccccc2)cc1 (stereo not given),2,0,-6,58*,14
O=C(O)C[C@@H]1C(=O)O[C@@H]2C(COC(=O)c3cc(O)c(O)c(O)c3)O[C@@H](OC(=O)c3cc(O)c(O)c(O)c3)[C@@H](OC(=O)c3cc(O)c(O)c4c3[C@H]1[C@H](O)C(=O)O4)[C@H]2OC(=O)c1cc(O)c(O)c(O)c1 (stereo not given in full),30,-3,-2,34,2
O=C1NN(c2ccccc2)C(=O)/C1=C\c1cccc(OC(=O)c2cccs2)c1,49*,0,0,5,-1
O=C(COc1ccccc1[N+](=O)[O-])NNC(=O)Nc1cccc2ccccc12,-1,-4,-15,-4,4
NC(=O)c1ccc(NC(=O)CSc2nnc(-c3ccccn3)n2N)cc1,-3,1,-26,-7,6
CCOC(=O)Cn1cnc2c(nnn2-c2ccc(C)cc2)c1=O,-3,3,-10,0,7
CCS(=O)(=O)n1nc(-c2cccnc2)nc1NCc1ccc(F)cc1,1,15,-21,x,4
C/C(=N/Oc1nc(C)cc(C)n1)c1ccc(Br)cc1,1,11,-16,41*,13
Cc1ccc(S(=O)(=O)NC(CC(C)C)C(=O)NCc2ccco2)cc1 (stereo not given),3,6,-18,45*,6
Cc1ccc(-c2nn(-c3ccccc3)cc2/C=N/NS(=O)(=O)c2ccccc2)cc1,26,2,-12,-12,45*
COc1cc(C(=O)NCCC(=O)NC2CCCCCCC2)cc(OC)c1OC,1,2,-19,-13,2
O=C(CCC(=O)OCc1ccc(C(=O)Oc2ccc(Cl)cc2)cc1)Nc1ccccc1,1,12,-15,52*,35
CCOC(=O)N1CCC(NC(=O)C(NC(=O)C2CCC(C)CC2)C(C)CC)CC1 (stereo not given),2,-8,-4,-25,12
COc1ccc(Cl)c(S(=O)(=O)N2CCCC2)c1,1,21,-23,68*,22
COc1cc(OC)c2c(C)c(Cl)c(=O)oc2c1,-10,-7,-33,-14,-11
N/C(=N\OC(=O)c1ccc(Cl)c(Cl)c1)c1cccnc1,-16,-5,-10,-17,-13
Cc1ccc(S(=O)(=O)NNC(=O)c2ccc(O)cc2)cc1,3,29,-7,53*,10
CN1C(=O)C(Cl)(Cl)C(=O)c2ccccc21,2,-2,-31,-12,5
CCOC(=O)C(O)(CCC(O)(C(=O)OCC)C(=O)OCC)C(=O)OCC,-3,1,-36,-7,14
NC1=NC(=O)/C(=C\C=C\c2ccccc2)S1,6,15,-17,55*,4
Nc1nncn1C(=O)CCCOc1ccccc1,1,23,-21,2,24
CN1CCC(=NNC(=O)CSc2ccc(Cl)cc2)CC1,-2,-9,-13,-7,9
SMILES,FXIa inh 1536,Thrombin inh,Furin inhibitor,hK5 inh,FXIIa inh
O=C(Cc1ncc(C(F)(F)F)cc1Cl)NCCc1ccccc1,2,0,-12,3,9
Cc1ccc(NC(=O)COC(=O)c2ccn(C)n2)cc1,2,2,3,5,12
O=C(OCC(=O)N1c2ccccc2Sc2ccccc21)c1ccc[n+]([O-])c1,-4,-5,-22,-4,6
CNCc1cc2ccc(C)cc2[nH]c1=O,6,9,-21,45*,0
O=C(CN(C(=O)c1ccc(Cl)cc1)C1CCCCC1)Nc1ccc(Cl)c([N+](=O)[O-])c1,6,2,-6,-6,11
CCCSc1nnc(NC(=O)Nc2ccc(F)cc2)s1,8,0,-16,-2,17
CCOc1ccccc1NC(=O)CN1C(=O)COc2ccc(Cl)cc21,17,29,-2,43*,19
Cc1ccc(C)c(C(=O)c2c(C)nc3sccn23)c1,4,22,-8,44*,26
Cc1nc(Cl)sc1C(=O)Nc1cccc(Cl)c1C,0,-12,-24,-8,1
COc1ccc(C(=O)COc2ccc(C)cc2NC(C)=O)cc1,5,-2,-7,-8,8
CCOC(=O)c1cn(Cc2ccccc2)nn1,36,-6,-7,-5,50*
COc1ccc(S(=O)(=O)N2CCCC2C(=O)NCc2cccs2)cc1 (stereo not given),12,18,-4,48*,-2
COc1ccccc1C(=O)n1nc(-c2cccnc2)nc1N,-4,x,-11,61*,85*
CCn1cc(C(=O)NCCc2ccccc2)c(=O)c2cc(S(=O)(=O)N3CCCC3)ccc21,-2,31,-11,-4,4
CCOC(=O)c1cnc(-c2ccccc2)nc1Oc1ccc(Cl)c(Cl)c1,7,28,-17,65*,5
COc1ccccc1N1C(=O)CC(Sc2n[nH]c(-c3cccc(C)c3)n2)C1=O (stereo not given),8,-3,-11,-32,24
Cc1ccc(S(=O)(=O)ON2C(=O)c3ccccc3C2=O)c(C)c1,57*,62*,-11,13,47*
CC(=O)OCC1(C)CN(c2ccccc2)N(C(=O)c2ccc(C(C)(C)C)cc2)C1=O (stereo not given),-5,43*,-13,-1,1
CCOC(=O)CN(c1cccc(C(C)=O)c1)S(C)(=O)=O,-5,6,-3,44*,20
Cc1ccc(Cn2c(O)c(N=NC(=S)Nc3ccccc3F)c3cc(S(=O)(=O)N4CCOCC4)ccc32)cc1,50*,2,-1,95*,37
CC(O)C1CCC2C3CC[C@H]4CC(O)CCC4(C)C3CC3(OCCO3)C12C (stereo not given in full),10,17,-12,138*,27
Cc1sc(NC(=O)CN(C)C2CCCCC2)nc1-c1ccc2c(c1)CCN2S(=O)(=O)c1ccccc1,5,21,-14,43*,14
CC(=O)N1c2ccccc2N2C(c3c(C)c(C)cc(C)c3C)=NON12,0,47*,-13,-4,6
O=C1c2ccccc2NC(c2cccnc2)N1c1ccccc1F (stereo not given),2,-11,-26,-24,2
O=C1CN=C(Nc2ccccc2Cl)N1c1ccccc1,-4,-2,-7,6,12
CC(C)c1ccc(OCC(=O)Nc2ccc(OC(F)(F)F)cc2)cc1,0,-11,-20,-11,12

# Compound activity (PubChem BioAssay)
